Compound activity (PubChem)
GSK3 alpha inh: blockers of GSK3A enzyme activity – biochemical, luminescence, cell-free homogeneous, HTS, primary screen; Glycogen synthase kinase-3 alpha (Homo sapiens), P49840; GSK-3 alpha kinase, ADP-Glo luminescence, 60 min; inhibition, % at 10 µM; 320,000 compounds, 0.1% hits; AID 2650, 2010;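 active means more than half of replicates show inhibition above 20%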;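 further: GST-tagged GSK-3 alpha with peptide substrate and 25 µM ATP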
STK33 inh: inhibitors of purified STK33 kinase, primary screen, biochemical, ADP-Glo luminescence, homogeneous, cell-free | MBP phosphorylation | 320,000 compounds, 0.073% hits | inhibition, % at 10 µM;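 active means inhibition at or above 25%, using the most active replicate where run in duplicate; inactive means inhibition below 25%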
Target sequence (Q9BYT3 whole entry, looked up): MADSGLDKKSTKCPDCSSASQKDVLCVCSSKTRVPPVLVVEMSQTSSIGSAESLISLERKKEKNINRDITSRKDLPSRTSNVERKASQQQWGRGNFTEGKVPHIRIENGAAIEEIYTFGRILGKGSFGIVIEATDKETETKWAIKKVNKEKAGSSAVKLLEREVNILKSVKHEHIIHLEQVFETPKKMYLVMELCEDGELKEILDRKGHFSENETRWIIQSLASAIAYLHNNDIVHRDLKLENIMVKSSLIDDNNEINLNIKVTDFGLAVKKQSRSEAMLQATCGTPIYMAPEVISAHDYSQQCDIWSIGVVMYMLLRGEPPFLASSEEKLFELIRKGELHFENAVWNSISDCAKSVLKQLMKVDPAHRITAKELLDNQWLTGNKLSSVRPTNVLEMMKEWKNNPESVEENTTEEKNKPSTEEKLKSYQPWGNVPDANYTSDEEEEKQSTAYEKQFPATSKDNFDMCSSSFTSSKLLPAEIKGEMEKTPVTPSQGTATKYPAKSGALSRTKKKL
GSK3beta inhib: human GSK3beta kinase inhibitors, primary screen, biochemical, cell-free homogeneous, HTS; Glycogen synthase kinase-3 beta (Homo sapiens), P49841; activity score (negative = inhibition), % at 10 µM; AID 2097, 2009; 300,000 compounds, 0.038% hits; GST-GSK3beta kinase, ADP-Glo luminescence, 60 min; active compounds read low;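 active means more than half of replicate wells score below -50%, meaning over 50% inhibition versus plate controls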
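test system = GST-tagged human GSK3beta kinase, cell-free | reagent = 25 µM ATP with peptide substrate | dosing = one dose of 10 µM per compound | schedule = 60 min reaction, RT | detection = luminescent ADP-Glo measurement of ADP formed | control set = DMSO neutral wells and GW8510 at 20 µM as positive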
MEKK2 WT-MEK5: modulators of MEK5 binding to wildtype MEKK2, primary screen, biochemical, multiplex bead flow cytometry, Alexa488-MEK5. Mitogen-activated protein kinase kinase kinase 2 (Homo sapiens), Q9Y2U5. Alexa488-MEK5 binding to MEKK2 WT; actives lie on both sides. binding response (% of control), % at 10 µM. 290,000 compounds, 1.1% hits. AID 1531, 2009; in the data active means binding response below about 67% or above about 130%
MEKK2 mut-MEK5: MEK5 binding signal on mutant MEKK2 PB1, primary screen, biochemical, multiplex bead flow cytometry, Alexa488-MEK5. 290,000 compounds, 0.35% hits. AID 1530, 2009. Alexa488-MEK5 binding to MEKK2 mutant. percent response, % at 10 µM; in the data active means percent response above about 24%, passing the limit was not always enough
MEKK3 PB1 HTS: modulators of MEKK3-MEK5 PB1 binding, primary screen, biochemical, wildtype MEKK3, multiplex bead flow cytometry, Alexa488-MEK5 | bead-based flow cytometry, Alexa488-MEK5 binding to MEKK3; actives lie on both sides; 0 = blocked by unlabeled MEK5, 100 = vehicle | 290,000 compounds, 1.4% hits | Mitogen-activated protein kinase kinase kinase 3 (Homo sapiens), Q99759 | AID 1529, 2009 | binding response (% of control), % at 10 µM;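 active means binding response more than 3 SD above or below the average of its plate-row segment, actives on both sides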;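 further: Alexa488 bead fluorescence after subtracting the streptavidin-only scavenger bead signal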
MEKK2wt confirm: modulators of MEK5 binding to wildtype MEKK2, confirmation, biochemical, single concentration, multiplex bead flow cytometry. shares compounds with MEKK3 PB1 HTS. Alexa488-MEK5 binding to MEKK2 WT; actives lie on both sides. binding response (% of control), % at 10 µM. 5,900 compounds, 2.4% hits; in the data active means binding response below about 16% or above about 210%; inactive means in between
MEKK2mut-MEK5: mutant MEKK2 PB1-MEK5 binding signal retest – biochemical, single concentration, multiplex bead flow cytometry, confirmation; shares compounds with MEKK3 PB1 HTS; Alexa488-MEK5 binding to MEKK2 mutant; percent response, % at 10 µM; 5,900 compounds, 2% hits; AID 1893, 2009; in the data active means percent response mostly above about 71%, no sharp cut-off; inactive means mostly below about 38%;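 further: higher means compound restores mutant binding toward wildtype level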
MEKK3-MEK5 inh: MEKK3 wild-type PB1 binding to MEK5, inhibitors, confirmation, biochemical, bead multiplex flow cytometry, single concentration, wildtype; shares compounds with MEKK3 PB1 HTS; Alexa488-MEK5 binding to MEKK3; active compounds read low; binding response (% of control), % at 10 µM; 5,900 compounds, 1.8% hits; AID 1894, 2009;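 active means binding response below 72% of control, or above a set upper limit, though filed actives all read lower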;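 further: lower values mean stronger disruption of MEK5 binding to MEKK3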
Of the large screens only hits and unclear results are named; the others gave an inactive call (follow-up assays come after a bar, where shown); [ ] = dose if it differs, or a comment. This is a sample that favours compounds with a hit; in the whole collection about 2.1% have one here.

C=CCN(CC(=O)Nc1c(C)cccc1CC)C(=O)SCCC	MEKK3 PB1 HTS 81.0[inhibitor] (no result: GSK3 alpha inh) | MEKK2wt confirm inactive | MEKK2mut-MEK5 inactive | MEKK3-MEK5 inh inactive
O=C(Cn1ncc2c([nH]c3ccccc32)c1=O)NCCc1ccc(Cl)cc1	none
CC1(C)CC(=O)C(C=Nc2cccnc2)=C(O)C1	none
CC(=O)NC(CC(=O)Nc1cc(Cl)ccc1-n1cncn1)c1ccccc1 (stereo not given)	none (no result: MEKK2 WT-MEK5, MEKK2 mut-MEK5, MEKK3 PB1 HTS)
COc1ccc(/C=C(/NC(=O)c2ccccc2)C(=O)N/N=C/c2sccc2C)cc1	MEKK3 PB1 HTS 133 | MEKK2wt confirm inactive | MEKK2mut-MEK5 inactive | MEKK3-MEK5 inh inactive
O=[N+]([O-])c1cccc(-c2noc3c2-c2nc(Cc4cccc5ccccc45)sc2CC3)c1	none (no result: MEKK2 WT-MEK5, MEKK2 mut-MEK5, MEKK3 PB1 HTS)
COC(=O)c1ccccc1NC(=S)NC(=O)c1ccccc1	none
Cc1c(C(=S)Nc2ccccc2)cnn1-c1ccccc1	none (no result: MEKK2 WT-MEK5, MEKK2 mut-MEK5, MEKK3 PB1 HTS)
CCCOc1cccc(-c2nn(-c3ccccc3)cc2/C=C(\C#N)C(=O)NCCCn2ccnc2)c1	none (no result: GSK3 alpha inh, STK33 inh)
O=c1[nH]ncc(N/N=C\c2cccnc2)c1Cl	none
COc1cccc(OC)c1C(=O)OCC(=O)Nc1ccc(OC(F)(F)F)cc1	none
COc1ccc(N2CCN(c3nc4cc(C)ccc4cc3C=O)CC2)cc1	none
CCOC(=O)CC(NC(=O)c1cc2cc(Cl)cc(Cl)c2oc1=O)c1cccc([N+](=O)[O-])c1 (stereo not given)	MEKK3 PB1 HTS 53.0[inhibitor] (no result: GSK3 alpha inh, STK33 inh) | MEKK2wt confirm inactive | MEKK2mut-MEK5 inactive | MEKK3-MEK5 inh inactive
O=C(CN(C(=O)c1csnn1)c1ccccc1C(F)(F)F)NCc1ccccc1	none
CS(=O)(=O)N1N=C(c2cccs2)CC1c1ccc(F)cc1 (stereo not given)	MEKK2 WT-MEK5 22[inhibitor] | MEKK2wt confirm inactive | MEKK2mut-MEK5 inactive | MEKK3-MEK5 inh inactive
O=C(O)c1ccc(CSc2nnc(-c3ccc(Cl)cc3)o2)cc1	none (no result: GSK3beta inhib)
Cc1ccc2nc(NC(=O)c3ccc(NS(=O)(=O)c4cccs4)cc3)sc2c1	MEKK3 PB1 HTS 136 | MEKK2wt confirm inactive | MEKK2mut-MEK5 inactive | MEKK3-MEK5 inh inactive
CCN(CCNC(=O)C1CCN(S(=O)(=O)c2c(C)noc2C)CC1)c1ccccc1	none
O=C(COC(=O)c1cccc(OC(F)F)c1)NC1CCCC1	none
Cc1cccc(S(=O)(=O)NC(Cc2c[nH]c3ccccc23)C(=O)O)c1 (stereo not given)	MEKK3 PB1 HTS 131 | MEKK2wt confirm inactive | MEKK2mut-MEK5 inactive | MEKK3-MEK5 inh inactive
Cc1cc(C)cc(Oc2ccc(NC(=O)C3CC=CCC3C(=O)O)cc2)c1 (stereo not given)	MEKK3 PB1 HTS 75[inhibitor] | MEKK2wt confirm inactive | MEKK2mut-MEK5 inactive | MEKK3-MEK5 inh inactive
C/C=C\C=C/C(=O)Nc1cccc(C2=NOC3(C2)C[C@@H](C(N)=O)N(C(=O)COc2ccc(Cl)cc2)C3)c1 (stereo not given in full)	none
Cc1c(C(=O)NNS(=O)(=O)c2ccccc2)sc(=S)n1C	MEKK3 PB1 HTS 139 | MEKK2wt confirm inactive | MEKK2mut-MEK5 inactive | MEKK3-MEK5 inh inactive
CC(CC(=O)NNC(=O)c1cccc(Cl)c1)c1ccccc1 (stereo not given)	none
C[N+](C)(C)C/C=C1/COCO1	MEKK2 mut-MEK5 27 | MEKK2wt confirm inactive | MEKK2mut-MEK5 inactive | MEKK3-MEK5 inh inactive
Cc1nc(NC(=O)/C=C/c2ccccc2)sc1C(=O)NCCO	MEKK2 mut-MEK5 79, MEKK3 PB1 HTS 139 | MEKK2wt confirm inactive | MEKK2mut-MEK5 inactive | MEKK3-MEK5 inh inactive
CCC(C)c1ccccc1N=Cc1ccc2c(c1)OCO2 (stereo not given)	none
CC1=C(C(=O)OC(C)C)C(C2CC=CCC2)NC(=O)N1 (stereo not given)	MEKK2 WT-MEK5 -4.0[inhibitor], MEKK3 PB1 HTS 0.0[inhibitor] | MEKK2wt confirm inactive | MEKK2mut-MEK5 inactive | MEKK3-MEK5 inh inactive
COC(=O)C1CCN(C(=O)CN2C(=O)NC(CCc3ccccc3)C2=O)CC1 (stereo not given)	MEKK3 PB1 HTS 122 | MEKK2wt confirm inactive | MEKK2mut-MEK5 inactive | MEKK3-MEK5 inh inactive
Cc1ccc(S(=O)(=O)NNc2nnc(C)c(=O)[nH]2)cc1	MEKK3 PB1 HTS 135.0 | MEKK2wt confirm inactive | MEKK2mut-MEK5 inactive | MEKK3-MEK5 inh inactive
CN(C)S(=O)(=O)c1ccc(NC(=O)CSc2nc3ccccc3n2-c2ccccc2)cc1	none
COc1ccccc1C(=O)Nc1ccc(Br)cc1C	none
O=C(NCc1cccnc1)c1ccc(Cn2cc(C(F)(F)F)ccc2=O)cc1	MEKK3 PB1 HTS 69[inhibitor] | MEKK2wt confirm inactive | MEKK2mut-MEK5 inactive | MEKK3-MEK5 inh inactive
CC1=N/C(=C\c2ccc([N+](=O)[O-])cc2)C(=O)N1c1cc(Cl)ccc1C	MEKK2 WT-MEK5 52.0[inhibitor] | MEKK2wt confirm inactive | MEKK2mut-MEK5 inactive | MEKK3-MEK5 inh inactive
N#CC1=C(N)Oc2cc(O)ccc2C1c1cccnc1 (stereo not given)	MEKK3 PB1 HTS 132 | MEKK2wt confirm inactive | MEKK2mut-MEK5 inactive | MEKK3-MEK5 inh inactive
CC(C)C[C@H]1CN=C(Nc2ccccc2)N1CCCC1CCCCC1	MEKK2 mut-MEK5 24 | MEKK2wt confirm inactive | MEKK2mut-MEK5 inactive | MEKK3-MEK5 inh inactive
COc1ccc(CCNC(=O)C(C)SCC(=O)Nc2ccc(F)cc2)cc1 (stereo not given)	none (no result: GSK3beta inhib, MEKK2 WT-MEK5, MEKK2 mut-MEK5, MEKK3 PB1 HTS)
COc1ccc(-c2noc(CNS(=O)(=O)c3ccc(NC(C)=O)cc3)n2)cc1OC	none
O=C(NCc1ccccc1)c1ccc(Cn2cc(C(F)(F)F)ccc2=O)cc1	none
COc1ccc(OC)c(-c2csc(NC(=O)CSc3ccc([N+](=O)[O-])cc3)n2)c1	MEKK3 PB1 HTS 141.0 | MEKK2wt confirm inactive | MEKK2mut-MEK5 inactive | MEKK3-MEK5 inh inactive
